ChEMBL document CHEMBL3853270, “Influence of Birch Bark Triterpenes on Keratinocytes and Fibroblasts from Diabetic and Nondiabetic Donors” (2016)
Calls of active or inactive are those of the source. No cut-off for these calls is given here.

Key:
Type in all cases: functional
[1] = Effect on wound healing activity in non-diabetic adult human primary fibroblasts assessed as upregulation of soluble VCAM1 protein levels at 1.96 uM after 24 hrs by bead-based suspension array analysis; conditions: Fibroblast
Keratinocyte [2] = test: Effect on wound healing activity in diabetic adult human primary keratinocytes assessed as increase in soluble gp130 part of IL6 receptor protein levels at 1.96 uM after 24 hrs by bead-based suspension array analysis
[3] = Effect on wound healing activity in non-diabetic adult human primary keratinocytes assessed as upregulation of MIF protein levels at 1.96 uM after 24 hrs by bead-based suspension array analysis; conditions: Keratinocyte
Keratinocyte [4] = test: Effect on actin cytoskeleton in human diabetic primary keratinocytes assessed as formation of cellular protrusions at 10 nM after 2 hrs by rhodamine phalloidin-staining based fluorescence microscopic analysis
Method in brief: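 Subconfluent cells on glass coverslips, collagen type I coated for fibroblasts; keratinocytes starved 2 days before stimulation. Exposure 2 h, then rhodamine-phalloidin staining (1:25 in PBS) and fluorescence microscopy. Controls were DMSO as solvent and PDGF (fibroblasts) or CNF1 (keratinocytes). Where used, p38-MAPK inhibitor LN 950 (100 nM) was added 30 min beforehand.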

Fibroblast [5] = test: Effect on growth factor related gene expression in non-diabetic adult human primary fibroblasts assessed as GDF15 mRNA levels at 9.81 uM after 6 hrs by qPCR analysis
Method in brief: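 Primary human dermal fibroblasts (young or adult nondiabetic, adult diabetic donor) were treated for 6 h against a 0.1% DMSO solvent control. RNA from 320 000 cells per sample was measured by Fluidigm Biomark high-throughput qPCR. Values are fold change relative to solvent control, from four independent experiments, with SD. One-way ANOVA with Bonferroni post-test was applied.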

Keratinocyte [6] = test: Effect on growth factor related gene expression in diabetic adult human primary keratinocytes assessed as VEGFA mRNA levels at 1.96 uM after 6 hrs by qPCR analysis
Method in brief: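 Primary human keratinocytes (nondiabetic young or adult, diabetic adult donors) were exposed to compound for 6 h, with 0.1% DMSO as solvent control. Total RNA came from 400 000 cells per sample and was assayed on a Fluidigm Biomark high-throughput qPCR chip. Results are fold change vs solvent control, from 2−4 independent experiments on two donors per group, with SD. Groups were compared by one-way ANOVA with Bonferroni post-test.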

Fibroblast [7] = test: Effect on pro-inflammatory related gene expression in non-diabetic young human primary fibroblasts assessed as PTGS2 mRNA levels at 9.81 uM after 6 hrs by qPCR analysis
Keratinocyte [8] = test: Effect on pro-inflammatory related gene expression in diabetic adult human primary keratinocytes assessed as IL1B mRNA levels at 9.81 uM after 6 hrs by qPCR analysis
Fibroblast [9] = test: Effect on pro-inflammatory related gene expression in non-diabetic young human primary fibroblasts assessed as IL1B mRNA levels at 1.96 uM after 6 hrs by qPCR analysis
Fibroblast [10] = test: Effect on antiinflammatory related gene expression in diabetic adult human primary fibroblasts assessed as NFKBIA mRNA levels at 9.81 uM after 6 hrs by qPCR analysis
Method in brief: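 Primary dermal fibroblasts from one nondiabetic young, one nondiabetic adult and one diabetic adult donor; 320 000 cells per sample, 6 h at 1.96 or 9.81 μM. RNA measured on a high-throughput qPCR chip. Fold change versus 0.1% DMSO control, four independent experiments, SD, one-way ANOVA with Bonferroni post-test.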

## C=C(C)[C@@H]1CC[C@]2(CO)CC[C@]3(C)[C@H](CC[C@@H]4[C@@]5(C)CC[C@H](O)C(C)(C)[C@@H]5CC[C@]43C)[C@@H]12 [BETULIN]
[1]
  Activity: Active
Keratinocyte [2]
  Activity: Active
[3]
  Activity: Active
Keratinocyte [4]
  Activity: Active
Fibroblast [5]
  fold change (FC): 3.2
Keratinocyte [6]
  fold change (FC): 1.6
Fibroblast [7]
  fold change (FC): 14.7
Keratinocyte [8]
  fold change (FC): 1
Fibroblast [9]
  fold change (FC): 3.3
Fibroblast [10]
  fold change (FC): 1.4
